Assay results from ChEMBL document CHEMBL1141450, “Anthraquinones with quinone reductase-inducing activity and benzophenones from Morinda citrifolia (noni) roots” (J Nat Prod, 2007).

Tests used:
Hepa lclc7 = experiment: Induction of mouse quinone reductase in mouse Hepa lclc7 cells assessed as concentration required to double enzyme activity; format: cell-based
How it was run: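 Quinone reductase induction assay in Hepa 1c1c7 murine hepatoma cells (ATCC CRL-2026), with isoliquiritigenin as the positive control. CD is the concentration needed to double QR activity.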

[1] = Cytotoxicity against mouse Hepa lclc7 cells; format: cell-based
How it was run: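 Hepa 1c1c7 murine hepatoma cells (ATCC CRL-2026) were tested in the QR induction assay format. IC50 is the concentration inhibiting cell growth by 50%.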

[2] = Chemoprevention index, ratio of IC50 for mouse Hepa lclc7 cells to activity against mouse quinone reductase; format: functional
How it was run: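 Chemoprevention index is calculated as IC50 divided by CD. IC50 is the concentration giving 50% growth inhibition of Hepa 1c1c7 cells. CD is the concentration doubling quinone reductase activity in the same cells. Isoliquiritigenin is the positive control.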

[3] = Cytotoxicity against mouse Hepa lclc7 cells at 20 ug/mL; format: cell-based

Row | SMILES | Activity (Hepa lclc7) | IC50 [1] | Ratio [2] | Activity [3]
1 | O=C1c2ccccc2C(=O)c2cc(CO)c(O)cc21 | 0.94 µM | > 78 µM | >83 | –
2 | Cc1c(O)cc2c(c1O)C(=O)c1ccc(O)cc1C2=O | 0.56 µM | 47 µM | 85 | –
3 | COc1c(O)cc2c(c1O)C(=O)c1ccc(O)cc1C2=O | 0.009 µM | – | – | Non-toxic
4 | O=C1c2ccccc2C(=O)c2c1ccc(O)c2O [ATHRAQUINONES A] | 12 µM | 62 µM | 5.1 | –
5 | O=C(/C=C/c1ccc(O)cc1)c1ccc(O)cc1O [ISOLIQUIRITIGENIN] | 4.3 µM | 39 µM | 9.2 | –
6 | Cc1c(O)cc2c(c1O)C(=O)c1ccccc1C2=O [Rubiadin] | 8.1 µM | > 74 µM | >9 | –
